Measurements as given in ChEMBL document CHEMBL1156601, “Aminomethylpiperazines as selective urotensin antagonists” (Bioorg Med Chem Lett, 2008).

Key:
[1] = Displacement of [125I]hU-2 from human recombinant urotensin receptor expressed in HEK293 cells; format: cell-based
Outline: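 Radioligand binding with [125I]hU-II on membranes of HEK293 cells stably expressing recombinant human UT receptor. Ki given as the mean of at least two determinations (SD <±0.3 log units).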

[2] = molecular target: Kappa-type opioid receptor (Homo sapiens, UniProt P41145); experiment: Agonist activity at human kappa opioid receptor expressed in CHO-K1 cells by [35S]GTPgamma binding assay; format: functional, cell-based
Sequence of Kappa-type opioid receptor (P41145 whole entry): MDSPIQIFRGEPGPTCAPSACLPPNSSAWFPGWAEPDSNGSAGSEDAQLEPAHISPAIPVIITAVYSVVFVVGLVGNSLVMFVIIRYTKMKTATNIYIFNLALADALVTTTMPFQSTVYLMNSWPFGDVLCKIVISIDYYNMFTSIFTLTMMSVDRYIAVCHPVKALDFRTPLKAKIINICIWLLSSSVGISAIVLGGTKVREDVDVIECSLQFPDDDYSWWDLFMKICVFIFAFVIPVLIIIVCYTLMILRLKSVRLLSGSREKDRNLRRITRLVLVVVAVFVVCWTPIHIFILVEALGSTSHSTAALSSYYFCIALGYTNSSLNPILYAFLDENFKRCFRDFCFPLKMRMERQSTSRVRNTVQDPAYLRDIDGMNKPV
Outline: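 Human κ-opioid receptor, membranes from BacMam-transduced CHO-K1 cells. Agonism read as [35S]GTPγS binding, detected by LEADseeker SPA. EC50 reported from a single run or as the mean of two runs (SD <±0.3 log units).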

[3] = Displacement of [125I]hU-2 from rat recombinant urotensin receptor expressed in HEK293 cells; format: cell-based
[4] = Antagonist activity at rat urotensin receptor in Sprague-Dawley rat thoracic aorta assessed as inhibition of urotensin-mediated contraction; format: functional
Outline: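 Isolated rat aortic rings were contracted via UT, and the test agent's inhibition of that contraction was measured. The value is reported as a Kb, the mean of two determinations ± SEM.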

Rattus norvegicus = organism: Rattus norvegicus; experiment: Selectivity ratio of Kb for urotensin receptor in Sprague-Dawley rat thoracic aorta to Ki for rat recombinant urotensin receptor; format: tissue-based

Row | Structure (SMILES) | Ki [1] [µM] | EC50 [2] [µM] | Ki [3] [µM] | Kb [4] [µM] | Ratio (Rattus norvegicus)
1 | CN(CC(=O)N1CCN(C(=O)c2ccc(C#N)cc2)CC1CN1CCCC1)c1ccc(Cl)c(Cl)c1 (configuration not stated) | 1.3 | 3.2 | – | – | –
2 | COc1ccc(Br)cc1S(=O)(=O)N1CCN(C(=O)Cn2c(=O)oc3ccc(Cl)cc32)C(CN2CCCC2)C1 (configuration not stated) | 0.13 | 0.79 | – | – | –
3 | CN(CC(=O)N1CCN(S(C)(=O)=O)CC1CN1CCCC1)c1ccc(Cl)c(Cl)c1 (configuration not stated) | 0.1 | 0.003 | – | – | –
4 | CC(=O)Nc1ccc(S(=O)(=O)N2CCN(C(=O)Cn3c(=O)oc4ccc(Cl)cc43)C(CN3CCCC3)C2)cc1 (configuration not stated) | 0.0025 | 1.3 | 0.004 | 0.0131 | 3.3
5 | CN(CC(=O)N1CCN(C(=O)c2cccc(Cl)c2)CC1CN1CCCC1)c1ccc(Cl)c(Cl)c1 (configuration not stated) | 0.13 | > 10 | – | – | –
6 | O=C(Cn1c(=O)oc2ccc(Cl)cc21)N1CCN(S(=O)(=O)c2cccc(C(F)(F)F)c2)CC1CN1CCCC1 (configuration not stated) | 0.05 | 2 | – | – | –
7 | CN(CC(=O)N1CCN(C(=O)Nc2ccccc2)CC1CN1CCCC1)c1ccc(Cl)c(Cl)c1 (configuration not stated) | 0.79 | 4 | – | – | –
8 | O=C(Cn1c(=O)oc2ccc(Cl)cc21)N1CCN(S(=O)(=O)c2cc(C(F)(F)F)ccc2Cl)CC1CN1CCCC1 (configuration not stated) | 0.013 | 1 | – | – | –
9 | CN(CC(=O)N1CCN(C(=O)c2ccncc2)CC1CN1CCCC1)c1ccc(Cl)c(Cl)c1 (configuration not stated) | 0.1 | 0.63 | – | – | –
10 | CN(CC(=O)N1CCN(S(=O)(=O)c2cccc(Cl)c2)CC1CN1CCCC1)c1ccc(Cl)c(Cl)c1 (configuration not stated) | 0.16 | 0.2 | – | – | –
11 | COc1ccc(C(=O)N2CCN(C(=O)CN(C)c3ccc(Cl)c(Cl)c3)C(CN3CCCC3)C2)cc1OC (configuration not stated) | 0.4 | > 10 | – | – | –
12 | O=C(Cn1c(=O)oc2ccccc21)N1CCN(S(=O)(=O)c2ccccc2)CC1CN1CCCC1 (configuration not stated) | 0.5 | 1 | – | – | –
13 | CN(CC(=O)N1CCN(c2ccccc2)CC1CN1CCCC1)c1ccc(Cl)c(Cl)c1 (configuration not stated) | 0.25 | 0.0013 | – | – | –
14 | O=C(Cn1c(=O)oc2ccc(Cl)cc21)N1CCN(S(=O)(=O)c2ccccc2Br)CC1CN1CCCC1 (configuration not stated) | 0.008 | 2 | – | 0.0528 | –
15 | N#Cc1cccc(S(=O)(=O)N2CCN(C(=O)Cn3c(=O)oc4ccc(Cl)cc43)C(CN3CCCC3)C2)c1 (configuration not stated) | 0.01 | 0.63 | – | – | –
16 | O=C(Cn1c(=O)oc2ccc(Cl)cc21)N1CCN(S(=O)(=O)c2ccccc2)CC1CN1CCCC1 (configuration not stated) | 0.02 | 0.79 | – | – | –
17 | O=C(Cn1c(=O)oc2ccccc21)N1CCN(c2ccccc2)CC1CN1CCCC1 (configuration not stated) | 0.13 | 0.4 | – | – | –
18 | O=C(Cc1csc2ccc(Cl)cc12)N1CCN(c2ccccc2)CC1CN1CCCC1 (configuration not stated) | 0.063 | 0.002 | – | – | –

Row | Structure (SMILES) | Ki [1] [µM] | EC50 [2] [µM] | Ki [3] [µM] | Kb [4] [µM] | Ratio (Rattus norvegicus)
19 | CN(CC(=O)N1CCN(c2cccc(Cl)c2)CC1CN1CCCC1)c1ccc(Cl)c(Cl)c1 (configuration not stated) | 0.063 | 0.004 | – | – | –
20 | COc1cccc(S(=O)(=O)N2CCN(C(=O)CN(C)c3ccc(Cl)c(Cl)c3)C(CN3CCCC3)C2)c1 (configuration not stated) | 0.079 | 0.079 | – | – | –
21 | COc1cccc(S(=O)(=O)N2CCN(C(=O)Cn3c(=O)oc4ccc(Cl)cc43)C(CN3CCCC3)C2)c1 (configuration not stated) | 0.025 | 0.32 | – | – | –
22 | CN(CC(=O)N1CCN(S(=O)(=O)c2ccccc2)CC1CN1CCCC1)c1ccc(Cl)c(Cl)c1 (configuration not stated) | 0.02 | 0.25 | – | – | –
23 | O=C(Cn1c(C(F)(F)F)nc2ccccc21)N1CCN(c2ccccc2)CC1CN1CCCC1 (configuration not stated) | 0.079 | – | – | – | –
24 | CN(CC(=O)N1CCN(c2ccc(F)c(F)c2)CC1CN1CCCC1)c1ccc(Cl)c(Cl)c1 (configuration not stated) | 0.1 | 0.0063 | – | – | –
25 | O=C(O)c1ccc(S(=O)(=O)N2CCN(C(=O)Cn3c(=O)oc4ccc(Cl)cc43)C(CN3CCCC3)C2)cc1 (configuration not stated) | 0.025 | 2 | 0.032 | 0.0818 | 2.6
26 | COc1ccc(S(=O)(=O)N2CCN(C(=O)Cn3c(=O)oc4ccc(Cl)cc43)C(CN3CCCC3)C2)cc1OC (configuration not stated) | 0.013 | 0.32 | – | – | –
27 | CN(CC(=O)N1CCN(S(=O)(=O)c2ccc(Cl)cc2)CC1CN1CCCC1)c1ccc(Cl)c(Cl)c1 (configuration not stated) | 0.1 | 0.79 | – | – | –
28 | CN(CC(=O)N1CCN(C(=O)c2ccccc2)CC1CN1CCCC1)c1ccc(Cl)c(Cl)c1 (configuration not stated) | 0.2 | 7.9 | – | – | –
29 | COc1cccc(N2CCN(C(=O)CN(C)c3ccc(Cl)c(Cl)c3)C(CN3CCCC3)C2)c1 (configuration not stated) | 0.05 | 0.0032 | – | – | –
30 | O=C(O)c1ccc(S(=O)(=O)N2CCN(C(=O)Cn3c(=O)oc4ccc(Cl)cc43)C(CN3CCCC3)C2)cc1O (configuration not stated) | 0.013 | 7.9 | 0.008 | 0.01 | 1.3
31 | CN(CC(=O)N1CCCCC1CN1CCCC1)c1ccc(Cl)c(Cl)c1 (configuration not stated) | 0.5 | 0.003 | – | – | –
32 | COc1ccc(S(=O)(=O)N2CCN(C(=O)Cn3c(=O)oc4ccc(Cl)cc43)C(CN3CCCC3)C2)c(Br)c1OC (configuration not stated) | 0.0016 | 1.3 | 0.01 | 0.0142 | 1.4
33 | COc1ccc(S(=O)(=O)N2CCN(C(=O)Cn3c(=O)oc4ccc(Cl)cc43)C(CN3CCCC3)C2)cc1 (configuration not stated) | 0.025 | 2 | – | – | –
34 | O=C(Cc1cccc2ccccc12)N1CCN(c2ccccc2)CC1CN1CCCC1 (configuration not stated) | 0.32 | 0.0016 | – | – | –
35 | CN(CC(=O)N1CCN(S(=O)(=O)c2ccc(F)c(F)c2)CC1CN1CCCC1)c1ccc(Cl)c(Cl)c1 (configuration not stated) | 0.13 | 0.4 | – | – | –
